ChEMBL document CHEMBL1122509, “(1,3-Dialkyl-5-amino-1H-pyrazol-4-yl)arylmethanones. A series of novel central nervous system depressants” (1984)

Assays:
Mus musculus [1] = organism: Mus musculus; assay: Central nervous system depressant activity; assay type: functional
Summary of the method: (§1)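 Male albino Webster mice, 20–26 g, groups of five, given ip doses of 250, 125, 63 mg/kg and lower until no effect was seen. Doses were calculated as active component and given in 0.9% saline or 100% propylene glycol. Observers scored motor activity, ataxia, depression, reflexes, posture, muscle tone and responses to noise, touch, restraint and transfer over 15–60 min. Survivors were held 24 h for a provisional acute toxicity level.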

Mus musculus [2] = assay: Compound was evaluated for the inhibition of Locomotion-Screen falloff test, at dose (mg/Kg) = 30; 60-100%; assay type: functional
Summary of the method: (§2)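 Unfasted male Swiss–Webster mice, 20–30 g, nine per dose in three groups of three, received 10, 30 or 100 mg/kg ip as parent compound in 0.2% methocel, 1 h before testing; controls got methocel. Screen test: percent of mice falling from a screen inverted 180° during 60 s. Then locomotion was read by actophotometer over 1 h as percent inhibition versus vehicle. Graded bands: 60–100% = A.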

Mus musculus [3] = assay: Compound was evaluated for the inhibition of Locomotion-Screen falloff test by ip route; assay type: functional; summary of the method: as §2
Mus musculus [4] = assay: Compound was evaluated for the inhibition of Locomotion-Screen falloff test, at dose (mg/Kg) = 100; 60-100%; assay type: functional; summary of the method: as §2
Mus musculus [5] = assay: Compound was evaluated for the inhibition of Locomotion-Screen falloff test, at dose (mg/Kg) = 10; 0-30%; assay type: functional; summary of the method: as §2
Rattus norvegicus = assay: Evaluated for anticonvulsant activity to protect all rats tested, when administered subcutaneously; assay type: functional
Mus musculus [6] = assay: Compound was evaluated for the inhibition of Locomotion-Screen falloff test, at dose (mg/Kg) = 30; 0-30%; assay type: functional; summary of the method: as §2
Mus musculus [7] = assay: Compound was evaluated for the inhibition of Locomotion-Screen falloff test, at dose (mg/Kg) = 100; 31-59%; assay type: functional; summary of the method: as §2
Mus musculus [8] = assay: Compound was evaluated for the inhibition of Locomotion-Screen falloff test, at dose (mg/Kg) = 10; 31-59%; assay type: functional; summary of the method: as §2
Mus musculus [9] = assay: Compound was evaluated for the inhibition of Locomotion-Screen falloff test, at dose (mg/Kg) = 10; 60-100%; assay type: functional; summary of the method: as §2
Mus musculus [10] = assay: Compound was evaluated for the inhibition of Locomotion-Screen falloff test, at dose (mg/Kg) = 30; 31-59%; assay type: functional; summary of the method: as §2
Mus musculus [11] = assay: Compound was evaluated for central nervous system depressant activity at 250 mg/kg; c=Quiet at 250 mg/kg; assay type: functional, organism-based; summary of the method: as §1
Mus musculus [12] = assay: Compound was evaluated for the inhibition of Locomotion-Screen falloff test, at dose (mg/Kg) = 10; assay type: functional
Summary of the method: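 Swiss-Webster male mice (20–30 g, unfasted), 9 per dose in three groups of three; 10 mg/kg ip in 0.2% methocel, dosed as parent compound, 1 h before testing; methocel-injected controls. Inverted wire screen (180° rotation, 60 s) scored as percent falling off. Then actophotometer counts over 1 h give percent inhibition versus vehicle; graded A = 60–100%.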

Row | Structure (SMILES) | Activity (Mus musculus [1]) [mg/kg] | Activity (Rattus norvegicus) [mg/kg] | also measured
1 | Cc1nn(C)c(N)c1C(=O)c1cccs1 | 8 |  | Inhibition (Mus musculus [2]): 60%; ED50 (Mus musculus [3]): 34.2 mg/kg; Inhibition (Mus musculus [4]): 60%; Inhibition (Mus musculus [5]): 0%
2 | CCCn1nc(C)c(C(=O)c2ccccc2Br)c1N | 8 | 32 | 
3 | CCCc1nn(C)c(N)c1C(=O)c1ccccc1Cl | 32 | 125 | 
4 | Cc1nn(C)c(N)c1C(=O)c1cccc(Cl)c1 | 125 | 63 | Inhibition (Mus musculus [6]): 0%; Inhibition (Mus musculus [7]): 31%; Inhibition (Mus musculus [5]): 0%
5 | CCc1nn(C)c(N)c1C(=O)c1ccccc1F | 32 | 250 | Inhibition (Mus musculus [6]): 0%; Inhibition (Mus musculus [7]): 31%; Inhibition (Mus musculus [5]): 0%
6 | Cc1nn(C)c(N)c1C(=O)c1cccc(C(F)(F)F)c1 | 4 | 125 | Inhibition (Mus musculus [6]): 0%; Inhibition (Mus musculus [7]): 31%; Inhibition (Mus musculus [5]): 0%
7 | CCCn1nc(C)c(C(=O)c2ccccc2C(F)(F)F)c1N | 8 | 63 | 
8 | Cc1nn(C)c(N)c1C(=O)c1ccsc1 | 16 |  | 
9 | CCCn1nc(C)c(C(=O)c2cccc(OC)c2Cl)c1N | 16 | 63 | 
10 | CCCn1nc(C)c(C(=O)c2ccccc2C)c1N | 16 | 63 | 
11 | Cc1ccccc1C(=O)c1c(C)nn(C)c1N | 32 | 125 | Inhibition (Mus musculus [6]): 0%; Inhibition (Mus musculus [4]): 60%; Inhibition (Mus musculus [8]): 31%
12 | CCn1nc(C)c(C(=O)c2ccccc2Cl)c1N | 32 | 16 | 
13 | Cc1nn(C)c(N)c1C(=O)c1ccccc1F | 32 | 250 | Inhibition (Mus musculus [9]): 60%; Inhibition (Mus musculus [2]): 60%; ED50 (Mus musculus [3]): 9.4 mg/kg
14 | CCCn1nc(C)c(C(=O)c2ccccc2Cl)c1N | 8 | 32 | 
15 | CCCCn1nc(C)c(C(=O)c2cccc(Cl)c2)c1N | 32 | 500 | 
16 | Cc1nn(C)c(N)c1C(=O)c1ccccc1C(F)(F)F | 125 | 250 | Inhibition (Mus musculus [10]): 31%; Inhibition (Mus musculus [4]): 60%; Inhibition (Mus musculus [5]): 0%
17 | CCCCc1nn(C)c(N)c1C(=O)c1ccccc1Cl |  | 125 | 
18 | COc1ccccc1C(=O)c1c(C)nn(C)c1N | 32 | 125 | Inhibition (Mus musculus [10]): 31%; Inhibition (Mus musculus [7]): 31%; Inhibition (Mus musculus [5]): 0%
19 | Cc1nn(C2CCCCC2)c(N)c1C(=O)c1ccccc1Cl |  |  | Activity (Mus musculus [11]): Quiet at 250mg/kg

Row | Structure (SMILES) | Activity (Mus musculus [1]) [mg/kg] | Activity (Rattus norvegicus) [mg/kg] | also measured
20 | Cc1nn(C)c(N)c1C(=O)c1ccccc1Cl | 63 | 125 | Inhibition (Mus musculus [6]): 0%; Inhibition (Mus musculus [4]): 60%; Inhibition (Mus musculus [5]): 0%
21 | Cn1nc(-c2ccccc2)c(C(=O)c2ccccc2Cl)c1N | 250 |  | 
22 | CCc1nn(C)c(N)c1C(=O)c1cccc(F)c1 | 63 | 500 | 
23 | CCc1nn(C)c(N)c1C(=O)c1ccccc1Cl | 63 | 500 | 
24 | CSc1ccc2c(c1)N(CCC1CCCCN1C)c1ccccc1S2 (configuration not stated) [THIORIDAZINE] |  |  | Inhibition (Mus musculus [9]): 60%; ED50 (Mus musculus [3]): 2.9 mg/kg
25 | CC(C)c1nn(C)c(N)c1C(=O)c1ccccc1Cl | 63 |  | 
26 | Cc1nn(C)c(N)c1C(=O)c1ccc(Cl)cc1 | 125 | 125 | Inhibition (Mus musculus [6]): 0%; Inhibition (Mus musculus [4]): 60%; Inhibition (Mus musculus [5]): 0%
27 | COc1cccc(C(=O)c2c(C)nn(C)c2N)c1Cl | 32 | 250 | 
28 | Cc1nn(-c2ccccc2)c(N)c1C(=O)c1ccccc1Cl | 250 |  | 
29 | CCCn1nc(C)c(C(=O)c2ccccc2OC)c1N | 16 | 125 | 
30 | CCCn1nc(C)c(C(=O)c2ccc(Cl)cc2)c1N | 16 | 32 | 
31 | CCCn1nc(C)c(C(=O)c2cccs2)c1N | 250 | 125 | 
32 | Cc1nn(C)c(N)c1C(=O)c1ccccc1Br | 63 | 125 | Inhibition (Mus musculus [6]): 0%; Inhibition (Mus musculus [7]): 31%; Inhibition (Mus musculus [8]): 31%
33 | Cc1nn(C(C)C)c(N)c1C(=O)c1ccccc1Cl | 63 | 500 | 
34 | Cc1nn(C)c(N)c1C(=O)c1ccccc1 | 63 | 500 | Inhibition (Mus musculus [10]): 31%; Inhibition (Mus musculus [4]): 60%; Inhibition (Mus musculus [5]): 0%
35 | CCc1nn(C)c(N)c1C(=O)c1ccccc1 | 16 | 250 | Inhibition (Mus musculus [2]): 60%; Inhibition (Mus musculus [7]): 31%; Inhibition (Mus musculus [8]): 31%
36 | CCCCn1nc(C)c(C(=O)c2ccccc2Cl)c1N | 8 | 125 | 
37 | O=c1[nH]c2ccccc2n1C1CCN(CCCC(c2ccc(F)cc2)c2ccc(F)cc2)CC1 [PIMOZIDE] |  |  | Inhibition (Mus musculus [9]): 60%; ED50 (Mus musculus [12]): 5.9 mg/kg
